Most compounds without a hit are left out; they make up all but 1.7% or so of the library.
Runt-CBFb FRET: blocks binding of human RUNX1 Runt domain to CBFb. Q01196+Q13951. Cerulean-Runt/Venus-CBFb FRET ratio 530/480, 1 h. inhibition, % at 20 µM. 220,000 compounds, 0.46% hits. AID 1496;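 active = inhibition over about 50% at 20 µM in the single-dose screen, limit read from the data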;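 also: 0% = DMSO wells and 100% = excess unlabeled CBFb competitor control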
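System: Cerulean-labeled Runt domain protein | Quantity: 100 nM of each labeled protein | Schedule: 1 h compound exposure, room temperature | Detection: Fluorescence energy transfer, 422 nm excitation, 530/480 nm emission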
RanGTP-Imp inh: disruptors of Ran-importin-beta complex formation – biochemical, FRET, CFP-Ran, YFP-importin-beta, homogeneous, primary screen; cell-free CFP-Ran/YFP-importin-beta FRET ratio; inhibition, % (test concentration not listed); 300,000 compounds, 1.1% hits; AID 2216;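 active = more than half of the replicate wells show a fall in the fluorescence ratio signal beyond about 16%, limit read from the data, passing the limit was not always enough; inconclusive = exactly half of the replicate wells pass the set limit; inactive = fewer than half of replicates pass the limit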;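 also: 0% = DMSO wells and 100% = Ran loaded with GDP instead of GTP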
Runt-SMMHC FRET: blocks binding of human RUNX1 Runt domain to CBFb-SMMHC; Q01196+Q13951; Cerulean-Runt/Venus-CBFb-SMMHC FRET ratio 530/480, 1 h; inhibition, % at 20 µM; 220,000 compounds, 0.74% hits; AID 1434;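 active = mean inhibition across duplicate retests at 20 µM reaching about 50%, limit read from the data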;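 also: 0% = DMSO wells and 100% = wells with excess untagged CBFb-SMMHC; inhibitors lower the FRET ratio by blocking Runt binding to CBFb-SMMHC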
Hck-Nef inh: human Hck-Nef kinase inhibition. Recombinant Hck-YEEI plus Nef, Z-Lyte FRET kinase assay. inhibition, % at 20 µM. 220,000 compounds, 0.68% hits;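 active = Hck-Nef kinase inhibition above about 50%, limit read from the data; inactive = inhibition below that limit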;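 also: 0% = DMSO with Hck plus Nef and 100% = Hck alone without Nef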
Target sequence (P08631 whole entry, looked up): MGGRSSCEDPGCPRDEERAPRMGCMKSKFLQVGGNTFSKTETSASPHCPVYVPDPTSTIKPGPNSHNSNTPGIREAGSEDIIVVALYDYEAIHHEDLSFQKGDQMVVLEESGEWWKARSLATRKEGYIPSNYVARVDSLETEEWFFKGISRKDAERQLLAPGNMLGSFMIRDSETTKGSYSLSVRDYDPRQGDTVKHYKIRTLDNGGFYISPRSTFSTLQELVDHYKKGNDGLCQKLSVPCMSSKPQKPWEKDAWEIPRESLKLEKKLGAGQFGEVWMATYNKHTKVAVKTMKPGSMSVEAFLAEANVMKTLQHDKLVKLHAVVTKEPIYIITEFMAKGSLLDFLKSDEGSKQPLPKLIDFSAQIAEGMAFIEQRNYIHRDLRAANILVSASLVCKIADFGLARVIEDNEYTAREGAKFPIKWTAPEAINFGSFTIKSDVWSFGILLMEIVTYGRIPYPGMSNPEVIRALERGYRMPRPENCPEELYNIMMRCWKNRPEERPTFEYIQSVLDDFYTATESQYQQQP
YIC counter: counter-screen for RanGTP-importin-beta inhibitors: YIC FRET probe; shares compounds with RanGTP-Imp inh; Purified YIC probe, intramolecular FRET ratio YFP/CFP; IC50, µM; 1,000 compounds, 40% hits; AID 435026;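 active = fitted half-maximal inhibitory concentration no more than tenfold above the top dose tested; inconclusive = flat fit with 30 to 70% activity, or poor fit; inactive = half-maximal concentration beyond tenfold above the top dose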
Active calls of the source: *; ? = inconclusive; · = no result given.

SMILES	Runt-CBFb FRET	RanGTP-Imp inh	Runt-SMMHC FRET	Hck-Nef inh	YIC counter
Cc1ccc(/C=C/C(=O)Nc2cccc3ncccc23)o1	8.8	17.4*	66.5	-0.5	>50
COc1ccc(-c2cc(-c3ccccc3)c(C#N)c(S(C)=O)n2)cc1 (centres undefined)	-0.6	1.6	-0.7	-0.2	·
COc1ccc(NC(C)=[N+](C)CCNS(=O)(=O)c2ccc(Cl)cc2)cc1	·	-4.0	·	·	·
COc1ccc(C2c3ccc(O)cc3Oc3ncn4nc(-c5ccccn5)nc4c32)cc1OC (centres undefined)	17.6	7.0	28.1	23.5	·
COc1ccc2c(CC#N)c[nH]c2c1	-1.2	30.7*	-6.2	1.0	>50
CCCC(=O)NNc1c2ccccc2nc2ccccc12	40.5	20.8*	26.3	0.5	>50
Oc1c(Cl)cc(Cl)cc1/C=N/Nc1ncc(Br)cn1	-2.4	-1.6	-15.3	17.2	·
Cc1csc(SCC(=O)NCc2cccc(Cl)c2)n1	-1.9	-3.2	-1.4	25.6	·
COc1ccc(NC(=O)C2CCC(=O)N2S(=O)(=O)c2ccc(C)cc2)cc1Cl (centres undefined)	·	2.0	·	·	·
CNCc1ccccc1Sc1cccc(O)c1	-1.2	3.7	0.6	1.4	·
Cc1cccc(-n2c(C)cc(/C=C3\C(=N)N4N=C(CC(C)C)SC4=NC3=O)c2C)c1	-21.7	26.3*	8.8	4.7	>50
COC(=O)c1c(NC(=O)c2ccc([N+](=O)[O-])o2)sc2c1CCN(C(C)C)C2	·	15.9*	·	·	>50
N#C/C(=C/c1ccc(O)c(O)c1)c1nc2ccccc2[nH]1	·	38.5*	·	·	3.93*
COc1ccc(N2C(=O)c3ccccc3NC2c2cccnc2)cc1 (centres undefined)	0.3	16.1*	2.9	40.5	>50
COc1cccc(-c2cc(C(F)(F)F)n3ncc(S(=O)(=O)c4ccccc4)c3n2)c1	28.8	34.9*	37.7	19.6	42.6*
CC/C=C\[C@H](O)[C@H](O)C1=C(C)C(=O)[C@]2(O1)C(=O)N[C@@](OC)(C(=O)c1ccccc1)C2O (some centres undefined)	1.5	3.6	-1.7	16.0	·
Cc1ccc2cc(C#N)c(N3CCCN(C(=O)C4CCCO4)CC3)nc2c1 (centres undefined)	4.3	17.6*	2.5	12.3	26.1*
COc1ccc(CNC(=O)C(C)Sc2nc3ccccc3c(=O)n2CCCN2CCOCC2)cc1 (centres undefined)	-0.2	0.3	-2.3	-33.8	·
CN(C)/C=C/C(=O)/C=C/c1ccc(Cl)cc1	0.5	22.1*	1.3	2.6	>50
Cc1c(OCC(=O)NCc2ccncc2)ccc2c3c(c(=O)oc12)CCC3	·	17.0*	·	·	>50
COc1ccc(/C=N/NC(=O)c2ccc3c(c2)NC(=O)C(C)(C)O3)cc1OC	·	-3.3	·	·	·
O=C(Cn1c(=O)c2cccn2c2cccnc21)NCCCN1CCN(c2ccc(F)cc2)CC1	·	31.5*	·	·	>50
C=C(C)COc1ccc(-c2ncncc2-c2ccccc2)c(O)c1	·	-1.5	·	·	·
COc1ccc2cc(CCN3C(=O)c4ccccc4C3=O)c(=O)[nH]c2c1	-0.6	20.4*	-0.9	-3.7	>50
O=C(O)c1ccc(/C=C2\SC(=S)N(Nc3ccccc3)C2=O)cc1	22.8	-2.0	1.9	-2.7	·
SMILES	Runt-CBFb FRET	RanGTP-Imp inh	Runt-SMMHC FRET	Hck-Nef inh	YIC counter
O=C(c1ccccc1)c1cc2ccc(O)cc2oc1=O	·	27.4*	174.0*	69.3*	18.2*
O=C(Nc1ccc(Cn2ccnc2)cc1)c1cccc(C(F)(F)F)c1	·	1.5	·	·	·
COC(=O)CC(=O)CSc1nc2c(cc1C#N)CCC2	48.7	3.8	31.6	3.7	·
CC(=O)N(c1ccc(Cl)cc1)c1c[nH]c2ccccc12	-0.8	26.2*	0.7	-0.2	>50
CCC1CCCCN1C(=O)COc1cccc2c1CCN(C)C2=O (centres undefined)	0.4	18.3*	-0.6	-35.5	>50
COc1cc(C(=O)N2CCCN(c3nc4cc(C)ccc4cc3C#N)CC2)cc(OC)c1OC	4.5	52.4*	44.0	·	15.4*
CCN(CC)c1ccc(C=C2C(=O)OC3(CCCCC3)OC2=O)cc1	-5.5	?	-24.1	13.6	·
O=C(O)c1ccc2c(=O)n3c(nc2c1)/C(=C/c1ccc(Cl)c(Cl)c1)CC3	·	-3.0	·	·	·
O=S(=O)(c1ccccc1)c1ncc(C(F)(F)F)cc1Cl	1.3	-1.7	2.2	20.3	·
CN1CCN(C(=O)c2cc3c(ccc4ccccc43)oc2=O)CC1	12.4	4.5	41.5	11.8	·
Cc1ccc(C(=O)NCC(=O)N/N=C/c2cccs2)cc1C	-0.7	0.7	-3.0	-2.2	·
COc1ccc(C(=O)Nc2nnc(Cc3ccccc3)s2)c(OC)c1	·	6.1	·	·	·
COc1cc(NC(=O)Cn2ncc(Cl)c(Cl)c2=O)c(C)cc1[N+](=O)[O-]	-0.4	27.4*	-3.6	15.9	>50
CCN(C(=O)c1cc2c(=O)n3ccccc3nc2s1)C1CCCCC1	·	4.9	·	·	·
Cn1cnnc1SCC(=O)c1cc2ccccc2oc1=O	13.0	18.0*	5.1	-1.3	>50
CCN1CCN(Cc2ccc(NC(=O)c3ccc(C)c(/C=C/c4cnc(Nc5cc(N6CCNCC6)nc(C)n5)cn4)c3)cc2C(F)(F)F)CC1	·	31.0*	·	·	17.1*
O=C(Cc1cc(=O)oc2cc(O)ccc12)N[C@@H](Cc1c[nH]c2ccccc12)C(=O)O	·	20.6*	·	·	>50
O=C(N/N=C/c1cccc([N+](=O)[O-])c1)c1cc(-c2ccc3c4c(cccc24)CC3)n[nH]1	-2.8	-1.0	-11.6	9.7	·
O=C1N=C(N2CCN(c3ccccc3)CC2)S/C1=C\c1ccco1	0.7	7.1	-10.1	32.7	·
CCOc1ccc(/C=C2\SC(=S)N(NS(=O)(=O)c3ccccc3)C2=O)cc1OC	-7.5	-7.1	-21.7	16.2	·
CCN(CC)S(=O)(=O)c1ccc(OC)c(NC(=O)C2CC(=O)N(c3ccc(C)cc3)C2)c1 (centres undefined)	-2.8	29.1*	1.5	17.3	>50
Cc1ccc(C(=O)NNC2CC(=O)N(c3ccc4c(c3)OCCO4)C2=O)cc1 (centres undefined)	·	17.5*	3.7	-18.6	>50
O=C(NNc1c2ccccc2nc2ccccc12)c1cccc(O)c1	22.2	?	34.7	1.2	·
Cc1c(/C=N\NC(=O)C2COc3ccccc3O2)c2ccccc2n1C (centres undefined)	-0.2	23.0*	-4.5	2.7	>50
CCCN1CC(O)=C(C#N)C1=O	-0.4	24.0*	0.6	12.3	>50
SMILES	Runt-CBFb FRET	RanGTP-Imp inh	Runt-SMMHC FRET	Hck-Nef inh	YIC counter
Cc1c(Cc2ccccc2)sc(/N=C/c2ccc3ccccc3c2)c1C(N)=O	1.3	·	-5.2	-0.3	·
CCC(C)[C@H](NC(=O)N1CCCC1)C(=O)OC (some centres undefined)	1.5	-1.6	-8.3	0.0	·
N#C/C(=C\c1ccc(N2CCOCC2)o1)C(=O)NCC1CCCO1 (centres undefined)	9.8	12.1	9.5	-12.7	·
CC(=O)N1c2ccc(S(=O)(=O)N3CCC(C(=O)Nc4cccc(Cl)c4)CC3)cc2CC1C (centres undefined)	·	25.0*	·	·	>50
CCOc1ccccc1NC(=O)CCc1c(C)nn(-c2ccc(N3CCCCC3)nn2)c1C	·	4.9	·	·	·
C[C@@H]1CN([C@H](C)CO)C(=O)c2cccc(NC(=O)c3ccc(-c4nccs4)cc3)c2O[C@@H]1CN(C)CC1CC1	·	·	·	·	>50
COc1cc(NC(=O)c2cc(-c3cccs3)on2)cc(OC)c1OC	-2.0	28.1*	-2.8	-0.4	>50
COc1cc(OC)cc(C(=O)Nc2sc3c(c2C(N)=O)CCC3)c1	·	18.5*	·	·	>26

Bioassay records as filed in PubChem.
